Test results taken from ChEMBL document CHEMBL4342411, “Novel multitarget 5-arylidenehydantoins with arylpiperazinealkyl fragment: Pharmacological evaluation and investigation of cytotoxicity and metabolic stability” (Bioorg Med Chem, 2019).

Biological target: 5-hydroxytryptamine receptor 6 (Homo sapiens) (UniProt P50406)
Assay: Displacement of [3H]-LSD from human recombinant 5-HT6 receptor expressed in CHO cells at 10^-6 M incubated for 60 mins by microbeta2 scintillation counter relative to control
Assay type: cell-based
Conditions: not given
Summary of the method: (§1)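 Radioligand displacement from recombinant human receptor membranes, tested at two final concentrations (10^-6 and 10^-7 M), with scintillation counting. Results were expressed as percent inhibition of specific binding.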

Sequence of 5-hydroxytryptamine receptor 6 (Homo sapiens) (P50406 whole entry): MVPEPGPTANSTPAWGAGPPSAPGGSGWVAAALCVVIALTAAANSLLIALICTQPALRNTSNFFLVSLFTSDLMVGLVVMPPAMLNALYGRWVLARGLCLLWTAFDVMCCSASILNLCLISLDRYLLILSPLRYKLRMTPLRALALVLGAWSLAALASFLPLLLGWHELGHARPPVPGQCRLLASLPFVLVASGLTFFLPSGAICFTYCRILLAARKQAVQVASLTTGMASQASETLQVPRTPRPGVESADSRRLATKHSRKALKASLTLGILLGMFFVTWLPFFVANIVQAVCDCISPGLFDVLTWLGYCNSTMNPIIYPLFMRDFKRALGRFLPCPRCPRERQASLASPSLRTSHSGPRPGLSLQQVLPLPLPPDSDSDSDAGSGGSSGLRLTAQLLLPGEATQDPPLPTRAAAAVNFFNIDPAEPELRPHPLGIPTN

Row | Compound | inhibition [%]
1 | COc1ccc(/C=C2\NC(=O)N(CCCN3CCN(c4ccccc4OC)CC3)C2=O)cc1OC | 0
2 | COc1ccc(/C=C2\NC(=O)N(CCCCN3CCN(c4cccc(Cl)c4Cl)CC3)C2=O)cc1OC1CCCC1 | 34
3 | COc1ccc(/C=C2\NC(=O)N(CCCCN3CCN(c4cccc(Cl)c4Cl)CC3)C2=O)cc1OC | 82
4 | CSc1ccc2c(c1)C(N1CCN(C)CC1)Cc1ccccc1S2 (stereo not drawn) | 99

Biological target: 3',5'-cyclic-AMP phosphodiesterase 4B (Homo sapiens) (UniProt Q07343)
Assay: Inhibition of human recombinant full length N-terminal GST-tagged PDE4B1 expressed in baculovirus infected Sf9 cells at 10^-5 M using cAMP as substrate incubated for 20 mins followed by substrate addition by luciferase assay relative to control
Conditions: not given

Sequence of 3',5'-cyclic-AMP phosphodiesterase 4B (Homo sapiens) (Q07343 whole entry): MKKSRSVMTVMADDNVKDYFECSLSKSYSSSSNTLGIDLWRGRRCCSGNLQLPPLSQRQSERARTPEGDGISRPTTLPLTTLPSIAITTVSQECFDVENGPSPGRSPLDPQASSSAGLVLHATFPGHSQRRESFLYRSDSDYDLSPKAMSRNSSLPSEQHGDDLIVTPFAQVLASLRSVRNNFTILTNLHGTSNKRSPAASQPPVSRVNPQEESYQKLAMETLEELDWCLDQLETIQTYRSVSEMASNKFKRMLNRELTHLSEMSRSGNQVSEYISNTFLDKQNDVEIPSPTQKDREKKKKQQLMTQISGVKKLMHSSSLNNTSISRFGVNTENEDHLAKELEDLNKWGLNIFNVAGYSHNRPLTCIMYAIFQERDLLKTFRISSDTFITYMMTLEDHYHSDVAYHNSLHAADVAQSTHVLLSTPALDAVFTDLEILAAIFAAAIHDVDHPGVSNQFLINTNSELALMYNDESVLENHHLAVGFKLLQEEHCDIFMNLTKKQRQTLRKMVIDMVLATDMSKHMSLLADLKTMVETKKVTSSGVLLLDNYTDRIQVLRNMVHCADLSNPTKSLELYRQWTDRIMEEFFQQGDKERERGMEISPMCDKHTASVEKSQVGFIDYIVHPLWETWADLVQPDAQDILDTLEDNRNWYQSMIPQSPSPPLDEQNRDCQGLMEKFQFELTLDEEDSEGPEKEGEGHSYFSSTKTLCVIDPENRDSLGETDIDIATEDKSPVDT

Row | Compound | inhibition [%]
5 | COc1ccc(/C=C2\NC(=O)N(CCCN3CCN(c4ccccc4OC)CC3)C2=O)cc1OC | 9
6 | COc1ccc(/C=C2\NC(=O)N(CCCCN3CCN(c4cccc(Cl)c4Cl)CC3)C2=O)cc1OC1CCCC1 | 3
7 | COc1ccc(/C=C2\NC(=O)N(CCCCN3CCN(c4cccc(Cl)c4Cl)CC3)C2=O)cc1OC | 5

Biological target: T1, 5-hydroxytryptamine receptor 1A (Homo sapiens, UniProt P08908)
T1 sequence (P08908 whole entry): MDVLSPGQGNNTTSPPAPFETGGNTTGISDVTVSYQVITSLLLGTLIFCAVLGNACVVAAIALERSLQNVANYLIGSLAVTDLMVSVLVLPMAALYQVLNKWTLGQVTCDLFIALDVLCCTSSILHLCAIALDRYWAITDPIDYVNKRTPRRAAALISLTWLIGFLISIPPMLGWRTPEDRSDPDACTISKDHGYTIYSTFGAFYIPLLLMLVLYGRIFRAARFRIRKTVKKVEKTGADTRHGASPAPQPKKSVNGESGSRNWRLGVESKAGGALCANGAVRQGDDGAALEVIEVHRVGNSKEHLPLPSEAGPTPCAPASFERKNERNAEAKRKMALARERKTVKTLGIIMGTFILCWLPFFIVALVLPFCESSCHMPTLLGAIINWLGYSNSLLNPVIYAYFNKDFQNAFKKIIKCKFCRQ
Assay: Displacement of [3H]-8-OH-DPAT from human recombinant 5-HT1A receptor expressed in HEK293 cells incubated for 60 mins by microbeta2 scintillation counter
Assay type: cell-based
Conditions: not given

Row | Compound | Ki [nM]
8 | COc1ccc(/C=C2\NC(=O)N(CCCN3CCN(c4ccccc4OC)CC3)C2=O)cc1OC | 13
9 | COc1ccc(/C=C2\NC(=O)N(CCCCN3CCN(c4cccc(Cl)c4Cl)CC3)C2=O)cc1OC1CCCC1 | 132
10 | COc1ccc(/C=C2\NC(=O)N(CCCCN3CCN(c4cccc(Cl)c4Cl)CC3)C2=O)cc1OC | 0.2

Biological target: T2, 5-hydroxytryptamine receptor 7 (Homo sapiens, UniProt P34969)
Assay: biochemical
Assay type: cell-based, CHO
Conditions: not given

T2 sequence (P34969 whole entry): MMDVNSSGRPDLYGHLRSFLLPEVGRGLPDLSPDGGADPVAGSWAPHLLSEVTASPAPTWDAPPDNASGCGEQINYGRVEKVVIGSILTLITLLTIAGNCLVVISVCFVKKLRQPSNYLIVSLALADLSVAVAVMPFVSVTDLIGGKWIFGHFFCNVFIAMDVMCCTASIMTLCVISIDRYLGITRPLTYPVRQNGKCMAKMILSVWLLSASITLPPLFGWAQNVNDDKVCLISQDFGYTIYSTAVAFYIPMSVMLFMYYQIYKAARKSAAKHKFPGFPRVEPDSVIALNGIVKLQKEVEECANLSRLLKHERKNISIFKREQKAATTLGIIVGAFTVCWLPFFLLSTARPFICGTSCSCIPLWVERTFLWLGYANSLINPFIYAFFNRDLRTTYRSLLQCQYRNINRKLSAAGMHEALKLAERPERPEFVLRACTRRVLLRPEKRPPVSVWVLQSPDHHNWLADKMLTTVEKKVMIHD

Row | Compound | Ki [nM]
11 | COc1ccc(/C=C2\NC(=O)N(CCCN3CCN(c4ccccc4OC)CC3)C2=O)cc1OC | 42
12 | COc1ccc(/C=C2\NC(=O)N(CCCCN3CCN(c4cccc(Cl)c4Cl)CC3)C2=O)cc1OC1CCCC1 | 125
13 | COc1ccc(/C=C2\NC(=O)N(CCCCN3CCN(c4cccc(Cl)c4Cl)CC3)C2=O)cc1OC | 0.8

Biological target: 5-hydroxytryptamine receptor 6 (Homo sapiens) (UniProt P50406)
Assay: Displacement of [3H]-LSD from human recombinant 5-HT6 receptor expressed in CHO cells at 10^-7 M incubated for 60 mins by microbeta2 scintillation counter relative to control
Assay type: cell-based
Conditions: not given
Summary of the method: as §1

Row | Compound | inhibition [%]
14 | COc1ccc(/C=C2\NC(=O)N(CCCN3CCN(c4ccccc4OC)CC3)C2=O)cc1OC | 0
15 | COc1ccc(/C=C2\NC(=O)N(CCCCN3CCN(c4cccc(Cl)c4Cl)CC3)C2=O)cc1OC1CCCC1 | 8
16 | COc1ccc(/C=C2\NC(=O)N(CCCCN3CCN(c4cccc(Cl)c4Cl)CC3)C2=O)cc1OC | 6
17 | CSc1ccc2c(c1)C(N1CCN(C)CC1)Cc1ccccc1S2 (stereo not drawn) | 99

Biological target: T3, 5-hydroxytryptamine receptor 1A (Homo sapiens) (UniProt P08908)
T3 sequence (whole entry): T1 sequence (P08908 whole entry)
Assay: Agonist activity at human recombinant 5-HT1A receptor expressed in CHOK1 cells measured after 1 hr by microbeta2 scintillation counter relative to control
Assay type: cell-based
Conditions: not given
Summary of the method: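 Aequorin Ca2+ assay in CHO-K1 cells coexpressing mitochondrial aequorin, human 5-HT1A and Gα16. Thawed cells were loaded with coelenterazine h (5 μM final) for 16 h at 16 °C in the dark with agitation, then diluted to 5000 cells/ml. After 1 h they were injected onto the compounds (8–10 concentrations) and luminescence was recorded for 30 s.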

Row | Compound | Emax [%]
18 | COc1ccc(/C=C2\NC(=O)N(CCCCN3CCN(c4cccc(Cl)c4Cl)CC3)C2=O)cc1OC | 12

Biological target: T3, 5-hydroxytryptamine receptor 1A (Homo sapiens)
Assay: Antagonist activity at human recombinant 5-HT1A receptor expressed in CHOK1 cells incubated for 25 mins followed by addition of […] by microbeta2 scintillation counter relative to control
Assay type: cell-based
Conditions: not given
Summary of the method: (§2)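 Aequorin Ca2+ assay in antagonist mode in CHO-K1 cells expressing human 5-HT1A, Gα16 and mitochondrial aequorin, loaded with 5 μM coelenterazine h. Cells were injected onto the compounds (8–10 concentrations) and incubated for 25 min.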

Row | Compound | Emax [%]
19 | COc1ccc(/C=C2\NC(=O)N(CCCCN3CCN(c4cccc(Cl)c4Cl)CC3)C2=O)cc1OC | 15

Biological target: T2, 5-hydroxytryptamine receptor 7
Assay: Agonist activity at human recombinant 5-HT7 receptor expressed in CHOK1 cells by LANCE TR-FRET assay relative to control
Assay type: cell-based
Conditions: not given
Summary of the method: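 cAMP assay in CHO-K1 cells expressing human 5-HT7 […], at 2x10^5 cells/ml in HBSS with 5 mM HEPES, IBMX and 0.1% BSA, pH 7.4. Cells were stimulated with the compounds (8 concentrations) for 60 min at room temperature. cAMP was read by LANCE Ultra TR-FRET after 1 h with tracer and antibody. EC50 was obtained by nonlinear regression.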

Row | Compound | Emax [%]
20 | COc1ccc(/C=C2\NC(=O)N(CCCCN3CCN(c4cccc(Cl)c4Cl)CC3)C2=O)cc1OC | 13

Biological target: T2, 5-hydroxytryptamine receptor 7
Assay: Antagonist activity at human recombinant 5-HT7 receptor expressed in CHOK1 cells measured after 60 mins in the presence of serotonin by LANCE TR-FRET assay relative to control
Assay type: cell-based
Conditions: not given

Row | Compound | Emax [%]
21 | COc1ccc(/C=C2\NC(=O)N(CCCCN3CCN(c4cccc(Cl)c4Cl)CC3)C2=O)cc1OC | 37

Biological target: T3, 5-hydroxytryptamine receptor 1A (Homo sapiens)
Assay: Antagonist activity at human recombinant 5-HT1A receptor expressed in CHOK1 cells assessed as equilibrium binding constant incubated for 25 mins followed by addition of methiothepin by microbeta2 scintillation counter
Assay type: cell-based
Conditions: in the assay text read “serotonin” for “methiothepin”
Summary of the method: as §2

Row | Compound | Kb [nM]
22 | COc1ccc(/C=C2\NC(=O)N(CCCCN3CCN(c4cccc(Cl)c4Cl)CC3)C2=O)cc1OC | 1.3

Biological target: T2, 5-hydroxytryptamine receptor 7
Assay: Antagonist activity at human recombinant 5-HT7 receptor expressed in CHOK1 cells assessed as equilibrium binding constant measured after 60 mins in the presence of serotonin by LANCE TR-FRET assay
Assay type: cell-based
Conditions: not given

Row | Compound | Kb [nM]
23 | COc1ccc(/C=C2\NC(=O)N(CCCCN3CCN(c4cccc(Cl)c4Cl)CC3)C2=O)cc1OC | 54.3

Biological target: T1, 5-hydroxytryptamine receptor 1A
Assay: Antagonist activity at human recombinant 5-HT1A receptor expressed in CHOK1 cells incubated for 25 mins followed by addition of methiothepin by microbeta2 scintillation counter
Assay type: cell-based
Conditions: in the assay text read “serotonin” for “methiothepin”; read-out: IC50
Summary of the method: as §2

Row | Compound | IC50 [nM]
24 | COc1ccc(/C=C2\NC(=O)N(CCCCN3CCN(c4cccc(Cl)c4Cl)CC3)C2=O)cc1OC | 39

Biological target: T2, 5-hydroxytryptamine receptor 7
Assay: Antagonist activity at human recombinant 5-HT7 receptor expressed in CHOK1 cells measured after 60 mins in the presence of serotonin by LANCE TR-FRET assay
Assay type: cell-based
Conditions: not given

Row | Compound | IC50 [nM]
25 | COc1ccc(/C=C2\NC(=O)N(CCCCN3CCN(c4cccc(Cl)c4Cl)CC3)C2=O)cc1OC | 163

Tested on: SW480
Assay: Cytotoxicity against human SW480 cells assessed as growth inhibition measured after 72 hrs by MTT assay
Assay type: functional, cell-based
Conditions: SW480, 72 h
Summary of the method: (§3)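 Cells were seeded at 1 × 10^4 per well: SW480 in MEM, PC3 in RPMI 1640, HaCaT in DMEM high glucose, each with 10% FBS. Compounds were added at 10–140 µM and incubated for 72 h. MTT was then added at 0.5 mg/mL in serum-free medium for 4 h at 37 °C. Formazan was dissolved in DMSO/isopropanol (1:1) and read at 570 nm. IC50 was given in µM; untreated cells served as control.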

Row | Compound | IC50 [nM]
26 | COc1ccc(/C=C2\NC(=O)N(CCCCN3CCN(c4cccc(Cl)c4Cl)CC3)C2=O)cc1OC | 255000

Tested on: PC-3
Assay: Cytotoxicity against human PC3 cells assessed as growth inhibition measured after 72 hrs by MTT assay
Assay type: functional, cell-based
Conditions: PC-3, 72 h
Summary of the method: as §3

Row | Compound | IC50 [nM]
27 | COc1ccc(/C=C2\NC(=O)N(CCCCN3CCN(c4cccc(Cl)c4Cl)CC3)C2=O)cc1OC | 227000

Tested on: HaCaT
Assay: Cytotoxicity against human HaCaT cells assessed as growth inhibition measured after 72 hrs by MTT assay
Assay type: cell-based
Conditions: not given
Summary of the method: as §3

Row | Compound | IC50 [nM]
28 | COc1ccc(/C=C2\NC(=O)N(CCCCN3CCN(c4cccc(Cl)c4Cl)CC3)C2=O)cc1OC | 296000

Tested on: not listed separately
Assay: Selectivity index, ratio of IC50 for human HaCaT cells to IC50 for human SW480 cells
Conditions: not given

Row | Compound | Ratio IC50
29 | COc1ccc(/C=C2\NC(=O)N(CCCCN3CCN(c4cccc(Cl)c4Cl)CC3)C2=O)cc1OC | 1.16

Tested on: not listed separately
Assay: Selectivity index, ratio of IC50 for human HaCaT cells for human PC3 cells
Assay type: toxicity
Conditions: HaCaT cells versus PC3 cells, read-out: Ratio IC50

Row | Compound | selectivity ratio
30 | COc1ccc(/C=C2\NC(=O)N(CCCCN3CCN(c4cccc(Cl)c4Cl)CC3)C2=O)cc1OC | 1.31

Tested on: Mus musculus
Assay: Antidepressant activity in Swiss albino mouse assessed as decrease in immobility time at 0.625 mg/kg, ip measured after 60 mins by forced swim test relative to control
Assay type: functional
Design: scale not given: the % may be the effect or the level left
Conditions: not given
Summary of the method: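 Male Swiss albino mice (22–26 g), 7–10 per dose, were dosed ip in 1% Tween 80 at 10 ml/kg 60 min before the test. In the Porsolt test, each mouse was placed for 6 min in a cylinder with 6 cm of water at 23–25 °C. Immobility was scored over the last 4 min and compared with vehicle controls by ANOVA/Bonferroni.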

Row | Compound | Activity [%]
31 | COc1ccc(/C=C2\NC(=O)N(CCCCN3CCN(c4cccc(Cl)c4Cl)CC3)C2=O)cc1OC | 27

Tested on: Mus musculus
Assay: Effect on locomotor activity in Swiss albino mouse at 0.625 mg/kg, ip
Assay type: ADME, organism-based
Conditions: in vivo
Summary of the method: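 Male Swiss albino mice were dosed ip in 1% Tween 80 at 10 ml/kg 60 min before testing. Each mouse was placed individually in a cage in a photobeam activity monitor. Ambulation crossings were counted from 2 to 6 min.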

Row | Compound | Activity
32 | COc1ccc(/C=C2\NC(=O)N(CCCCN3CCN(c4cccc(Cl)c4Cl)CC3)C2=O)cc1OC | Non-Toxic

Biological target: 5-hydroxytryptamine receptor 2A (Homo sapiens) (UniProt P28223)
Assay: not given
Conditions: HEK293, at 1 µM

Sequence of 5-hydroxytryptamine receptor 2A (Homo sapiens) (P28223 whole entry): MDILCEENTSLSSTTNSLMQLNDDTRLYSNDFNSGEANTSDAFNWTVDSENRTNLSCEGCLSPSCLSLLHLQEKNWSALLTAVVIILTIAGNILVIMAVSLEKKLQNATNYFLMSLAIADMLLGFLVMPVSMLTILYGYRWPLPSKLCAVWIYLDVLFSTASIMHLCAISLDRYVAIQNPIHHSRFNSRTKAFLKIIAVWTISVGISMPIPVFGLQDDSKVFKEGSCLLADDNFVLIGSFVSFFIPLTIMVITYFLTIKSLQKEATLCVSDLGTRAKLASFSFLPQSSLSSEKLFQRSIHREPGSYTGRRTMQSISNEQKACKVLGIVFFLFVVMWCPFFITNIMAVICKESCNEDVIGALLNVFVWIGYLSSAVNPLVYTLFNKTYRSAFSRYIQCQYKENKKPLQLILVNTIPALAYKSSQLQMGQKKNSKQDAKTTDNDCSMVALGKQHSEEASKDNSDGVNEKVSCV

Row | Compound | inhibition [%]
33 | COc1ccc(/C=C2\NC(=O)N(CCCN3CCN(c4ccccc4OC)CC3)C2=O)cc1OC | 83
34 | COc1ccc(/C=C2\NC(=O)N(CCCCN3CCN(c4cccc(Cl)c4Cl)CC3)C2=O)cc1OC1CCCC1 | 90
35 | COc1ccc(/C=C2\NC(=O)N(CCCCN3CCN(c4cccc(Cl)c4Cl)CC3)C2=O)cc1OC | 98

Biological target: 5-hydroxytryptamine receptor 2A (Homo sapiens) (UniProt P28223)
Assay: not given
Conditions: HEK293, at 0.1 µM

Row | Compound | inhibition [%]
36 | COc1ccc(/C=C2\NC(=O)N(CCCN3CCN(c4ccccc4OC)CC3)C2=O)cc1OC | 25
37 | COc1ccc(/C=C2\NC(=O)N(CCCCN3CCN(c4cccc(Cl)c4Cl)CC3)C2=O)cc1OC1CCCC1 | 39
38 | COc1ccc(/C=C2\NC(=O)N(CCCCN3CCN(c4cccc(Cl)c4Cl)CC3)C2=O)cc1OC | 82
